Experiments:
Assay type in all cases: functional
SF-295 = assay: Growth inhibition of human SF295 cells at 10 uM incubated for 48 hrs by sulforhodamine B assay relative to control; conditions: SF-295, 48 h, read-out: GI
Outline: (§1)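 NCI single-dose screen: cells grown in RPMI 1640 with 5% FBS and 2 mM L-glutamine, plated at 5,000–40,000 cells/well and preincubated 24 h at 37 °C, 5% CO2. Compounds taken from DMSO stock and tested at final 10 µM for 48 h. Cells fixed with TCA, stained with 0.4% SRB, absorbance read at 515 nm. Percentage growth calculated against untreated controls; controls held DMSO at the same dilution.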

SK-MEL-2 = assay: Growth inhibition of human SK-MEL-2 cells at 10 uM incubated for 48 hrs by sulforhodamine B assay relative to control; conditions: SK-MEL-2, 48 h, read-out: GI; outline: as §1
NCI-H226 = assay: Growth inhibition of human NCI-H226 cells at 10 uM incubated for 48 hrs by sulforhodamine B assay relative to control; conditions: NCI-H226, 48 h, read-out: GI
Outline: (§2)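 Single-dose screen at 10 μM final: cells in RPMI 1640, 5% FBS, 2 mM L-glutamine, plated 5,000–40,000/well, preincubated 24 h at 37°C, 5% CO2; drug 48 h; adherent cells fixed with 10% TCA, suspension cells with 16% TCA; SRB stain, absorbance 515 nm; percentage growth versus untreated control, with time-zero plates.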

SW-620 = assay: Growth inhibition of human SW620 cells at 10 uM incubated for 48 hrs by sulforhodamine B assay relative to control; conditions: SW-620, 48 h, read-out: GI; outline: as §1
DU-145 = assay: Growth inhibition of human DU145 cells at 10 uM incubated for 48 hrs by sulforhodamine B assay relative to control; conditions: DU-145, 48 h, read-out: GI; outline: as §2
SK-MEL-28 = assay: Growth inhibition of human SK-MEL-28 cells at 10 uM incubated for 48 hrs by sulforhodamine B assay relative to control; conditions: SK-MEL-28, 48 h, read-out: GI; outline: as §1
U-251 = assay: Growth inhibition of human U251 cells at 10 uM incubated for 48 hrs by sulforhodamine B assay relative to control; conditions: U-251, 48 h, read-out: GI; outline: as §1
EKVX = assay: Growth inhibition of human EKVX cells at 10 uM incubated for 48 hrs by sulforhodamine B assay relative to control; conditions: read-out: GI; outline: as §2
UACC-257 = assay: Growth inhibition of human UACC257 cells at 10 uM incubated for 48 hrs by sulforhodamine B assay relative to control; conditions: UACC-257, 48 h, read-out: GI; outline: as §1
CAKI-1 = assay: Growth inhibition of human Caki1 cells at 10 uM incubated for 48 hrs by sulforhodamine B assay relative to control; conditions: CAKI-1, 48 h, read-out: GI; outline: as §2
OVCAR-5 = assay: Growth inhibition of human OVCAR5 cells at 10 uM incubated for 48 hrs by sulforhodamine B assay relative to control; conditions: OVCAR-5, 48 h, read-out: GI; outline: as §2
NCI-H23 = assay: Growth inhibition of human NCI-H23 cells at 10 uM incubated for 48 hrs by sulforhodamine B assay relative to control; conditions: NCI-H23, 48 h, read-out: GI; outline: as §2
SNB-19 = assay: Growth inhibition of human SNB19 cells at 10 uM incubated for 48 hrs by sulforhodamine B assay relative to control; conditions: SNB-19, 48 h, read-out: GI; outline: as §1
OVCAR-8 = assay: Growth inhibition of human OVCAR8 cells at 10 uM incubated for 48 hrs by sulforhodamine B assay relative to control; conditions: OVCAR-8, 48 h, read-out: GI; outline: as §2
Malme-3M = assay: Growth inhibition of human MALME-3M cells at 10 uM incubated for 48 hrs by sulforhodamine B assay relative to control; conditions: read-out: GI; outline: as §2
K562 = assay: Growth inhibition of human K562 cells at 10 uM incubated for 48 hrs by sulforhodamine B assay relative to control; conditions: K562, 48 h, read-out: GI; outline: as §2
LOX IMVI = assay: Growth inhibition of human LOXIMVI cells at 10 uM incubated for 48 hrs by sulforhodamine B assay relative to control; conditions: read-out: GI; outline: as §2
HT-29 = assay: Growth inhibition of human HT-29 cells at 10 uM incubated for 48 hrs by sulforhodamine B assay relative to control; conditions: HT-29, 48 h, read-out: GI; outline: as §2
CCRF-CEM = assay: Growth inhibition of human CCRF-CEM cells at 10 uM incubated for 48 hrs by sulforhodamine B assay relative to control; conditions: read-out: GI; outline: as §2
A549 = assay: Growth inhibition of human A549/ATCC cells at 10 uM incubated for 48 hrs by sulforhodamine B assay relative to control; conditions: A549, 48 h, read-out: GI; outline: as §2
Hs-578T = assay: Growth inhibition of human Hs 578T cells at 10 uM incubated for 48 hrs by sulforhodamine B assay relative to control; conditions: read-out: GI; outline: as §2
UO-31 = assay: Growth inhibition of human UO31 cells at 10 uM incubated for 48 hrs by sulforhodamine B assay relative to control; conditions: UO-31, 48 h, read-out: GI; outline: as §1
MDA-MB-435 = assay: Growth inhibition of human MDA-MB-435 cells at 10 uM incubated for 48 hrs by sulforhodamine B assay relative to control; conditions: MDA-MB-435, 48 h, read-out: GI; outline: as §2
TK-10 = assay: Growth inhibition of human TK10 cells at 10 uM incubated for 48 hrs by sulforhodamine B assay relative to control; conditions: TK-10, 48 h, read-out: GI; outline: as §1
COLO 205 = assay: Growth inhibition of human COLO205 cells at 10 uM incubated for 48 hrs by sulforhodamine B assay relative to control; conditions: COLO 205, 48 h, read-out: GI; outline: as §2
RPMI-8226 = assay: Growth inhibition of human RPMI8226 cells at 10 uM incubated for 48 hrs by sulforhodamine B assay relative to control; conditions: RPMI-8226, 48 h, read-out: GI; outline: as §2
HOP-92 = assay: Growth inhibition of human HOP92 cells at 10 uM incubated for 48 hrs by sulforhodamine B assay relative to control; conditions: HOP-92, 48 h, read-out: GI; outline: as §2
PC-3 = assay: Growth inhibition of human PC3 cells at 10 uM incubated for 48 hrs by sulforhodamine B assay relative to control; conditions: PC-3, 48 h, read-out: GI; outline: as §2
HCC 2998 = assay: Growth inhibition of human HCC2998 cells at 10 uM incubated for 48 hrs by sulforhodamine B assay relative to control; conditions: HCC 2998, 48 h, read-out: GI; outline: as §2
MOLT-4 = assay: Growth inhibition of human MOLT4 cells at 10 uM incubated for 48 hrs by sulforhodamine B assay relative to control; conditions: MOLT-4, 48 h, read-out: GI; outline: as §2

SMILES	inhibition of growth at 10 µM (SF-295)	inhibition of growth at 10 µM (SK-MEL-2)	inhibition of growth at 10 µM (NCI-H226)	inhibition of growth at 10 µM (SW-620)	inhibition of growth at 10 µM (DU-145)	inhibition of growth at 10 µM (U-251)	inhibition of growth at 10 µM (EKVX)	inhibition of growth at 10 µM (UACC-257)	inhibition of growth at 10 µM (CAKI-1)	inhibition of growth at 10 µM (OVCAR-5)	inhibition of growth at 10 µM (NCI-H23)	inhibition of growth at 10 µM (SNB-19)	inhibition of growth at 10 µM (OVCAR-8)	inhibition of growth at 10 µM (Malme-3M)	inhibition of growth at 10 µM (K562)	inhibition of growth at 10 µM (LOX IMVI)	inhibition of growth at 10 µM (HT-29)	inhibition of growth at 10 µM (CCRF-CEM)	inhibition of growth at 10 µM (A549)	inhibition of growth at 10 µM (Hs-578T)	other results
CCOC(=O)C1=C(C)NC(SCc2nnc(-c3ccc(Cl)cc3)o2)=NC1c1ccc(OC)cc1 (centres undefined)	< 10%	< 10%	11.8%	< 10%	< 10%	10.1%	< 10%	< 10%	17.8%	< 10%	< 10%	12.5%	< 10%	< 10%	< 10%	< 10%	< 10%	12.9%	11.5%	< 10%	inhibition of growth at 10 µM (SK-MEL-28): < 10%; inhibition of growth at 10 µM (UO-31): 20.3%; inhibition of growth at 10 µM (MDA-MB-435): < 10%; inhibition of growth at 10 µM (TK-10): < 10%; inhibition of growth at 10 µM (COLO 205): < 10%; inhibition of growth at 10 µM (RPMI-8226): 18.3%; inhibition of growth at 10 µM (HOP-92): 17.6%; inhibition of growth at 10 µM (PC-3): 17.9%; inhibition of growth at 10 µM (HCC 2998): < 10%; inhibition of growth at 10 µM (MOLT-4): < 10%
CCOC(=O)C1=C(C)NC(SCc2nnc(-c3ccc(OC)cc3)o2)=NC1c1ccc(F)cc1 (centres undefined)	< 10%	< 10%	10.4%	< 10%	< 10%	< 10%	< 10%	11.8%	24.9%	< 10%	< 10%	11.4%	< 10%	< 10%	< 10%	< 10%	< 10%	15.3%	12.7%	< 10%	inhibition of growth at 10 µM (SK-MEL-28): < 10%; inhibition of growth at 10 µM (UO-31): 21.7%; inhibition of growth at 10 µM (MDA-MB-435): < 10%; inhibition of growth at 10 µM (TK-10): < 10%; inhibition of growth at 10 µM (COLO 205): < 10%; inhibition of growth at 10 µM (RPMI-8226): < 10%; inhibition of growth at 10 µM (HOP-92): 21.4%; inhibition of growth at 10 µM (PC-3): 12.5%; inhibition of growth at 10 µM (HCC 2998): < 10%; inhibition of growth at 10 µM (MOLT-4): < 10%
CC(=O)C1=C(C)NC(SCc2nnc(-c3ccc(Cl)cc3)o2)=NC1c1ccc(F)cc1 (centres undefined)	< 10%	< 10%	11.6%	< 10%	< 10%	< 10%	< 10%	< 10%	16.9%	< 10%	< 10%	< 10%	< 10%	< 10%	< 10%	< 10%	< 10%	< 10%	< 10%	< 10%	inhibition of growth at 10 µM (SK-MEL-28): < 10%; inhibition of growth at 10 µM (UO-31): 26.1%; inhibition of growth at 10 µM (MDA-MB-435): < 10%; inhibition of growth at 10 µM (TK-10): 14.6%; inhibition of growth at 10 µM (COLO 205): < 10%; inhibition of growth at 10 µM (RPMI-8226): 13.8%; inhibition of growth at 10 µM (HOP-92): < 10%; inhibition of growth at 10 µM (PC-3): 18.5%; inhibition of growth at 10 µM (HCC 2998): < 10%; inhibition of growth at 10 µM (MOLT-4): < 10%
CCOC(=O)C1=C(C)NC(SCc2nnc(-c3ccc(Cl)cc3)o2)=NC1c1ccc(F)cc1 (centres undefined)	< 10%	< 10%	10.6%	< 10%	< 10%	10.1%	< 10%	< 10%	17.5%	< 10%	< 10%	11.6%	11.7%	< 10%	14.4%	< 10%	10.3%	16.9%	11.7%	< 10%	inhibition of growth at 10 µM (SK-MEL-28): < 10%; inhibition of growth at 10 µM (UO-31): 22.2%; inhibition of growth at 10 µM (MDA-MB-435): < 10%; inhibition of growth at 10 µM (TK-10): 13.9%; inhibition of growth at 10 µM (COLO 205): < 10%; inhibition of growth at 10 µM (RPMI-8226): 25.8%; inhibition of growth at 10 µM (HOP-92): 27.8%; inhibition of growth at 10 µM (PC-3): 23.4%; inhibition of growth at 10 µM (HCC 2998): < 10%; inhibition of growth at 10 µM (MOLT-4): 20.4%
CC(=O)C1=C(C)NC(SCc2nnc(-c3ccc(C)cc3)o2)=NC1c1ccc(F)cc1 (centres undefined)	< 10%	< 10%	10.4%	< 10%	< 10%	< 10%	< 10%	< 10%	12%	10.4%	< 10%	< 10%	< 10%	< 10%	< 10%	< 10%	< 10%	11.9%	< 10%	< 10%	inhibition of growth at 10 µM (UO-31): 16.4%; inhibition of growth at 10 µM (MDA-MB-435): < 10%; inhibition of growth at 10 µM (TK-10): 14.4%; inhibition of growth at 10 µM (COLO 205): < 10%; inhibition of growth at 10 µM (RPMI-8226): 16.3%; inhibition of growth at 10 µM (HOP-92): < 10%; inhibition of growth at 10 µM (PC-3): 14.7%; inhibition of growth at 10 µM (HCC 2998): < 10%; inhibition of growth at 10 µM (MOLT-4): < 10%

From ChEMBL document CHEMBL4190234, “Design, synthesis and anticancer activity of new monastrol analogues bearing 1,3,4-oxadiazole moiety” (Eur J Med Chem, 2017)
